Results on one compound are retold here after ChEMBL document CHEMBL5230149, “Discovery of novel ketoxime ether derivatives with potent FXR agonistic activity, oral effectiveness and high liver/blood ratio” (Bioorg Med Chem, 2021).

One series has as its target T1, Bile acid receptor (Homo sapiens, UniProt Q96RI1).
T1 sequence (Q96RI1 whole entry): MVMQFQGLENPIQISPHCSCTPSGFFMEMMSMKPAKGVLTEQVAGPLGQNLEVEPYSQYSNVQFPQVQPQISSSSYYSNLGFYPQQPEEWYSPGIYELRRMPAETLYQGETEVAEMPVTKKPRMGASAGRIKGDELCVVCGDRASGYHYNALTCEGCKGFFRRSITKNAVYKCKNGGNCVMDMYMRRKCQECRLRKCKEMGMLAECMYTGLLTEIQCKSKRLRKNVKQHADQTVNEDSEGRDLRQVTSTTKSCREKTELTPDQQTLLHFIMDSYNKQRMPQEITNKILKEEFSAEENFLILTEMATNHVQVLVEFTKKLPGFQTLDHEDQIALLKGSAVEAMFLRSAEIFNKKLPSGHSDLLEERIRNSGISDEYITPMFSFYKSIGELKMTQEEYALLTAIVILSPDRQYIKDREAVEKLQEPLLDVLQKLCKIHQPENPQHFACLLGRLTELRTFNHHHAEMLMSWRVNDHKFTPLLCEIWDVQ
Kind of series: Agonist activity at human FXR expressed in human Huh-7 cells co-transfected with FXRE-Luc reporter plasmid assessed as receptor transactivation incubated for 16 hrs by luciferase reporter gene assay. It is filed as cell-based. On the technique in general: Reporter assays use an easily measured gene product as a stand-in for the process of interest.

In series [1] the target is T2, G-protein coupled bile acid receptor 1 (Homo sapiens, UniProt Q8TDU6).
T2 sequence (Q8TDU6 whole entry): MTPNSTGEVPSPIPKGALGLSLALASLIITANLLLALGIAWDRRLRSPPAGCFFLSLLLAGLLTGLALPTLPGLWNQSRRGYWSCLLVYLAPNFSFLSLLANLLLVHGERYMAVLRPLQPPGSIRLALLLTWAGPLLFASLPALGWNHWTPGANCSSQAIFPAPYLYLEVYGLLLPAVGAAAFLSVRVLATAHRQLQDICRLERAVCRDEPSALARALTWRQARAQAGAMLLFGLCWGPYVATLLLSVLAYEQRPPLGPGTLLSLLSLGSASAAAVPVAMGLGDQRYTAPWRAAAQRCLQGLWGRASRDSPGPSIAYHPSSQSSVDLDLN
Kind of series: Agonist activity at human TGR5 expressed in HEK293 cells co-transfected with CRE-Luc reporter plasmid assessed as receptor transactivation incubated for 5.5 hrs by luciferase reporter gene assay. It is filed as cell-based.

The target in series [2] is T3, TGR5 (G-protein coupled bile acid receptor 1) (Homo sapiens, UniProt Q8TDU6).
T3 sequence (Q8TDU6 whole entry): T2 sequence (Q8TDU6 whole entry)
Kind of series: Agonist activity at human TGR5 expressed in HEK293 cells co-transfected with CRE-Luc reporter plasmid assessed as receptor transactivation incubated for 5.5 hrs by luciferase reporter gene assay relative to OCA. The note with it: read-out: Efficacy. It is filed as cell-based.

Series [3] has as its target T4, Bile acid receptor (Mus musculus) (UniProt Q60641).
T4 sequence (whole entry): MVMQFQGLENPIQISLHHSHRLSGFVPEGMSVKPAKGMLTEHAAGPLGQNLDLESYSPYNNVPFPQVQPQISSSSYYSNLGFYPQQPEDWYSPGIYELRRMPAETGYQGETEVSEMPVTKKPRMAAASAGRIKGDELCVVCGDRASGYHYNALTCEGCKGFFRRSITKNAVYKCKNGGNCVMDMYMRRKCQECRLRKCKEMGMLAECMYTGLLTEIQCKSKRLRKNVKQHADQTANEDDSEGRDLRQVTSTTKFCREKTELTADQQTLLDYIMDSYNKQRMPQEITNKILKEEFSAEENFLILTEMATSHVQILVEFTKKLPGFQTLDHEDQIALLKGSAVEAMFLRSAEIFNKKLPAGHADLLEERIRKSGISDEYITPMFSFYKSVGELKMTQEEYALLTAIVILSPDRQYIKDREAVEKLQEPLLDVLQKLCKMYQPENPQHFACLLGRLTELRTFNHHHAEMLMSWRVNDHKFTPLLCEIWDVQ
In words: Agonist activity at FXR in C57BL/6J mouse hepatocytes assessed as upregulation of SHP mRNA expression incubated for 24 hrs by qRT-PCR analysis. The note with it: Hepatocyte, filed as agonist, dose 0.4-10 µM. Type of series: cell-based. A digest of the protocol: (§1)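 Hepatocytes isolated from overnight-fasted male C57BL/6J mice (8–12 weeks), allowed 4 h to adhere, then given vehicle (0.5% DMSO) or compound at 0.4, 2 and 10 μM for 24 h. TRIzol RNA extraction, then qRT-PCR with GAPDH normalization by ΔΔCt. Values are expressed as fold over vehicle (mean ± S.E.M, n = 3).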

Series [4] addresses T4, Bile acid receptor (Mus musculus). Kind of series: Agonist activity at FXR in C57BL/6J mouse hepatocytes assessed as fold upregulation of SHP mRNA expression at 10 uM incubated for 24 hrs by qRT-PCR analysis relative to control. It is filed as cell-based. The note with it: Hepatocyte. The procedure, abridged: as §1
For orientation: In qPCR the cycle at which signal appears reflects the starting amount.

For series [5] the target is unchanged. Kind of series: Agonist activity at FXR in C57BL/6J mouse hepatocytes assessed as upregulation of BSEP mRNA expression at 0.4 to 10 uM incubated for 24 hrs by qRT-PCR analysis. Type of series: cell-based. As to conditions: Hepatocyte, filed as agonist, dose 0.4-10 µM. The procedure, abridged: as §1
Series [6] shares this target. Kind of series: In vivo agonist activity at FXR in C57BL/6J mouse assessed as fold upregulation of SHP mRNA expression in liver at 10 mg/kg, po measured after 6 hrs by qRT-PCR analysis relative to control. It is filed as functional, organism-based. The procedure, abridged: (§2)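 Male C57BL/6J mice (7–8 weeks) were fasted 3 h, then dosed orally once in 0.25% CMC-Na (wt/vol) vehicle. Sacrificed 6 h post-dose; liver snap-frozen at -80 °C. TRIzol RNA extraction and qRT-PCR with GAPDH normalization (ΔΔCt). Results are fold over vehicle group (mean ± S.E.M, n = 6).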

Series [7] shares this target. Kind of series: In vivo agonist activity at FXR in C57BL/6J mouse assessed as downregulation of CYP7A1 mRNA expression in liver at 10 mg/kg, po measured after 6 hrs by qRT-PCR analysis. Type of series: functional, organism-based. A digest of the protocol:
as §2

The target is the same in series [8]. Kind of series: In vivo agonist activity at FXR in C57BL/6J mouse assessed as downregulation of CYP8B1 mRNA expression in liver at 10 mg/kg, po measured after 6 hrs by qRT-PCR analysis. Type of series: functional, organism-based. The procedure, abridged: as §2
The target is the same in series [9]. In words: In vivo agonist activity at FXR in C57BL/6J mouse assessed as fold upregulation of SHP mRNA expression in ileum at 10 mg/kg, po measured after 6 hrs by qRT-PCR analysis relative to control. It is filed as functional, organism-based. A digest of the protocol: (§3)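 Fasting of male C57BL/6J mice (7–8 weeks) for 3 h preceded a single oral dose in 0.25% CMC-Na (wt/vol). Ileum was collected 6 h after dosing and snap-frozen. RNA was extracted with TRIzol for qRT-PCR, normalized to GAPDH (ΔΔCt). Reported as fold of vehicle group (mean ± SEM, n = 6).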

For series [10] the target is unchanged. Kind of series: In vivo agonist activity at FXR in C57BL/6J mouse assessed as fold upregulation of FGF15 mRNA expression in ileum at 10 mg/kg, po measured after 6 hrs by qRT-PCR analysis relative to control. Type of series: functional, organism-based. A digest of the protocol: as §3
The nature of series [11]: Drug uptake in ICR mouse liver at 15 mg/kg, po measured after 1.5 hrs by LC-MS/MS analysis. It is filed as ADME, organism-based. The note with it: read-out: Drug uptake. A digest of the protocol: (§4)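 Overnight-fasted male ICR mice (n = 3 per time point) received single oral 15 mg/kg and were refed 2 h later. Blood and liver were taken at 1.5, 4 and 8 h. Serum (10 µL) was precipitated with 100 µL methanol/acetonitrile (1:1). Liver was homogenized in ten times its weight of the same solvent. Supernatants were diluted 1:1 in ACN/H₂O and analyzed by LC-MS/MS. The ratio is liver conc (ng/g) over plasma conc (ng/mL).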

Series [12] is described as follows: Drug uptake in ICR mouse liver at 15 mg/kg, po measured after 4 hrs by LC-MS/MS analysis. Type of series: ADME, organism-based. The note with it: read-out: Drug uptake. A digest of the protocol:
as §4

Series [13] is described as follows: Drug uptake in ICR mouse liver at 15 mg/kg, po measured after 8 hrs by LC-MS/MS analysis. It is filed as ADME, organism-based. As to conditions: read-out: Drug uptake. A digest of the protocol:
as §4

A short description of series [14]: Plasma concentration in ICR mouse at 15 mg/kg, po measured after 1.5 hrs by LC-MS/MS analysis. Type of series: ADME, organism-based. A digest of the protocol: as §4
The nature of series [15]: Plasma concentration in ICR mouse at 15 mg/kg, po measured after 4 hrs by LC-MS/MS analysis. It is filed as ADME, organism-based. A digest of the protocol:
as §4

Series [16] in a line: Plasma concentration in ICR mouse at 15 mg/kg, po measured after 8 hrs by LC-MS/MS analysis. It is filed as ADME, organism-based. The procedure, abridged:
as §4

Series [17] in a line: Ratio of drug uptake in ICR mouse liver to plasma at 15 mg/kg, po measured after 1.5 hrs by LC-MS/MS analysis. It is filed as ADME, organism-based. The procedure, abridged: as §4
Series [18] in a line: Ratio of drug uptake in ICR mouse liver to plasma at 15 mg/kg, po measured after 4 hrs by LC-MS/MS analysis. It is filed as ADME, organism-based. The procedure, abridged: as §4
Series [19] in a line: Ratio of drug uptake in ICR mouse liver to plasma at 15 mg/kg, po measured after 8 hrs by LC-MS/MS analysis. It is filed as ADME, organism-based. The procedure, abridged: as §4

Calls of active or inactive are those of the source. The rule behind the calls is not given here. A value given as a limit tells only on which side of the number the result lay.

`C/C(=N\OCc1cc(C(=O)O)ccc1C#N)c1ccc(OCc2c(-c3c(Cl)cccc3Cl)noc2C2CC2)cc1Cl`: the EC50 at Bile acid receptor was 45.2 nM; in series [1] it was more than 100000 nM. In addition, the Emax at 5.5 h in [2] came out at 1.1%. Besides, in [3], the Activity result was “Dose-Dependent Effect”. For the same compound, the fold change (FC) was more than 40 in series [4], 2 in series [6], 20 in series [9] and 5 in [10]. For the same compound, the result in series [5], in series [7] and in series [8] was Active. For the same compound, the concentration at 1.5 h was 4530 ng/g in [11] and 124 ng/mL in [14]. In addition, the concentration at 4 h is 2610 ng/g in series [12] and 45.4 ng/mL in series [15]. Further, the concentration at 8 h in series [13] amounted to 341 ng/g; in [16] it was 7.8 ng/mL. The Kp at 1.5 h in series [17] was 37. Also, the Kp at 4 h in [18] was 57. For the same compound, the Kp at 8 h in series [19] stood at 43.

One may read the EC50 as the concentration at which the effect is half-maximal. In general, Kp refers to the ratio of the level in a tissue or fluid to that in plasma or blood.
